{"source": "ChEMBL document CHEMBL1140904", "about": "“Synthesis and analysis of novel glycerolipids for the treatment of metabolic syndrome” (J Med Chem, 2009)", "key": {"[1]": {"tested_on": "Rattus norvegicus", "assay": "Effect on fatty acid composition in Wistar rat assessed as change in liver MUFA level at dose equivalent to 250 umol of tetradecylthioacetic acid, po after 6 days", "format": "functional", "method_in_brief": "(§1)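 Male Wistar rats were gavaged once daily for 6 days with compound in 0.5% CMC at 85 or 250 µmol TTA-equivalent per animal. Controls received palmitic acid. Liver was homogenized in 0.25 M sucrose/10 mM HEPES pH 7.4/1 mM EDTA at 0-4 °C. Lipids were extracted with chloroform:methanol 2:1 and spiked with 21:0 internal standard. Fatty acids were BF3-methanol transesterified and quantified as wt%. Values are mean ± SD, n=5.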"}, "[2]": {"tested_on": "Rattus norvegicus", "assay": "Effect on fatty acid composition in Wistar rat assessed as change in plasma saturated fatty acid level at dose equivalent to 85 umol of tetradecylthioacetic acid, po after 6 days", "format": "functional"}, "[3]": {"tested_on": "Rattus norvegicus", "assay": "Induction of PPAR-alpha-regulated HMG-CoA synthase activity in po dosed Wistar rat after 6 days", "format": "functional, organism-based", "method_in_brief": "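Wistar rats were gavaged daily for 6 days at 85 or 250 µmol TTA-equivalent in 0.5% CMC, with palmitic acid controls. HMG-CoA synthase activity was assayed in the liver postnuclear fraction by the Clinkenbeard method. Mean ± SD, 5 rats/group.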"}, "[4]": {"tested_on": "Rattus norvegicus", "assay": "Effect on fatty acid composition in Wistar rat assessed as change in liver LCPUFA, n-6 level at dose equivalent to 250 umol of tetradecylthioacetic acid, po after 6 days", "format": "functional", "method_in_brief": "as §1"}, "[5]": {"tested_on": "Rattus norvegicus", "assay": "Induction of PPAR-alpha-regulated CPT2 activity in po dosed Wistar rat after 6 days", "format": "functional, organism-based", "method_in_brief": "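Wistar rats were dosed orally for 6 days (85 or 250 µmol TTA-equivalent in 0.5% CMC; palmitic acid controls). CPT-II activity was measured in the liver mitochondrial fraction, prepared from sucrose/HEPES pH 7.4/EDTA homogenate at 0-4 °C. Means ± SD from 5 rats per group.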"}, "[6]": {"tested_on": "Rattus norvegicus", "assay": "Effect on fatty acid composition in Wistar rat assessed as change in liver LCn-6/18:2 level at dose equivalent to 85 umol of tetradecylthioacetic acid, po after 6 days", "format": "functional", "method_in_brief": "as §1"}, "[7]": {"tested_on": "Rattus norvegicus", "assay": "Effect on fatty acid composition in Wistar rat assessed as change in plasma MUFA level at dose equivalent to 85 umol of tetradecylthioacetic acid, po after 6 days", "format": "functional"}, "[8]": {"tested_on": "Rattus norvegicus", "assay": "Increase in [1-14C]palmitoyl-CoA oxidation in Wistar rat liver homogenate at 250 uM, po after 6 days", "format": "functional, organism-based", "method_in_brief": "(§2)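 Rats were dosed by gastric intubation for 6 days with 85 or 250 µmol TTA-equivalent in 0.5% CMC, with palmitic acid controls. Liver was homogenized in 0.25 M sucrose, 10 mM HEPES pH 7.4, 1 mM EDTA at 0-4 °C. Palmitoyl-CoA oxidation was read as acid-soluble products from [1-14C]-palmitoyl-CoA in the postnuclear fraction. Mean ± SD, n=5.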"}, "[9]": {"tested_on": "Rattus norvegicus", "assay": "Decrease in plasma triacylglycerol level in Wistar rat at dose equivalent to 250 umol of tetradecylthioacetic acid, po after 6 days relative to control", "format": "functional", "set-up": "scale not given: the % may be the effect or the level left", "method_in_brief": "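Male Wistar rats (170-210 g), housed in pairs with chow and water, were gavaged once daily for 6 days with test lipid in 0.5% (w/v) carboxymethylcellulose at 85 or 250 µmol TTA-equivalent per animal. Controls received palmitic acid in CMC. Plasma triacylglycerol and cholesterol were measured with an enzymatic kit, and liver levels were also determined. Values are mean ± SD, n=5 rats.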"}, "[10]": {"tested_on": "Rattus norvegicus", "assay": "Increase in [1-14C]palmitoyl-CoA oxidation in po dosed Wistar rat liver homogenate after 6 days", "format": "functional, organism-based", "method_in_brief": "as §2"}, "[11]": {"tested_on": "Rattus norvegicus", "assay": "Effect on fatty acid composition in Wistar rat assessed as change in plasma LCPUFA, n-6 level at dose equivalent to 250 umol of tetradecylthioacetic acid, po after 6 days", "format": "functional"}, "[12]": {"tested_on": "Rattus norvegicus", "assay": "Plasma concentration in Wistar rat assessed as tetradecylthioacetic acid at dose equivalent to 250 umol of tetradecylthioacetic acid, po after 6 days", "format": "ADME, organism-based", "conditions": "in vivo, 144 h"}}, "note": "The source made the active and inactive calls. The rule behind the calls is not given here.", "data": [{"smiles": "CCCCCCCCCCCCCCSCC(=O)OC[C@H](COP(=O)([O-])OCC[N+](C)(C)C)OC(=O)CSCCCCCCCCCCCCCC", "note": "[PHOSPHATIDYLCHOLINE]", "values": [{"measurement": "Activity", "setting": "[1]", "value": 16.33, "unit": "%"}, {"measurement": "Activity", "setting": "[2]", "value": 35.65, "unit": "%"}, {"measurement": "Activity", "setting": "[3]", "value": "Dose-dependent effect"}, {"measurement": "Activity", "setting": "[4]", "value": 30.3, "unit": "%"}, {"measurement": "Activity", "setting": "[5]", "value": "Dose-dependent effect"}, {"measurement": "Activity", "setting": "[6]", "value": 2.19, "unit": "%"}, {"measurement": "Activity", "setting": "[7]", "value": 22.53, "unit": "%"}, {"measurement": "Activity", "setting": "[8]", "value": "inactive"}, {"measurement": "Activity", "setting": "[9]", "value": 60, "unit": "%"}, {"measurement": "Activity", "setting": "[10]", "value": "Dose-dependent effect"}, {"measurement": "Activity", "setting": "[11]", "value": 22.07, "unit": "%"}, {"measurement": "Drug uptake", "setting": "[12]", "value": 1.95, "unit": "%"}]}]}
